pIC50: −log10 of the molar value.
How the values were obtained:
[1] = target: T1, Poly [ADP-ribose] polymerase 1 (Homo sapiens, UniProt P09874); test: Inhibition of PARP1
[2] = Solubility in water; assay type: physicochemical; conditions: buffer
[3] = target: T1, Poly [ADP-ribose] polymerase 1; conditions: CHO-K1
[4] = Half life in human liver microsomes by LC/MS/MS analysis; assay type: ADME, Microsome
Summary of the method: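 Human liver microsomes incubated at 37 °C. Parent compound quantified by LC/MS/MS at 0, 15, 45 and 80 min, giving t1/2 in min. Mean of triplicate experiments; buspirone run alongside.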

[5] = AUC (0 to infinity) in rat at 10 mg/kg, iv by LC/MS/MS analysis; assay type: ADME, organism-based; parameters: time infinity, dose 10 mg/kg, route intravenous; conditions: plasma
Summary of the method: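 Rats (n = 3) received a single 10 mg/kg intravenous dose. Drug levels were measured by LC/MS/MS, and AUC from zero to infinity was derived alongside clearance and half-life as part of the pharmacokinetic profile.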

[6] = Clearance in rat at 10 mg/kg, iv by LC/MS/MS analysis; assay type: ADME, organism-based; parameters: dose 10 mg/kg, route intravenous; conditions: in vivo
Summary of the method: (§1)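 Rats (n = 3) given 10 mg/kg by intravenous administration; plasma levels measured by LC/MS/MS; AUC0-inf, CL and t1/2 reported.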

[7] = Half life in rat at 10 mg/kg, iv by LC/MS/MS analysis; assay type: ADME, organism-based; parameters: dose 10 mg/kg, route intravenous; conditions: in vivo; summary of the method: as §1
[8] = Drug level in rat brain at 10 mg/kg, iv after 0.17 hrs by LC/MS/MS analysis; assay type: ADME, organism-based; parameters: dose 10 mg/kg, route intravenous; conditions: read-out: Drug uptake
Summary of the method: (§2)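 Single intravenous dose of 10 mg/kg in rats, n = 3. Brain (ng/g) and plasma (ng/ml) concentrations measured by LC/MS/MS at 0.17, 0.75 and 4.00 h. Ratio is brain over plasma concentration.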

[9] = Drug level in rat brain at 10 mg/kg, iv after 0.75 hrs by LC/MS/MS analysis; assay type: ADME, organism-based; parameters: dose 10 mg/kg, route intravenous; conditions: read-out: Drug uptake; summary of the method: as §2
[10] = Drug level in rat brain at 10 mg/kg, iv after 4 hrs by LC/MS/MS analysis; assay type: ADME, organism-based; parameters: dose 10 mg/kg, route intravenous; conditions: read-out: Drug uptake; summary of the method: as §2
[11] = Drug level in rat plasma at 10 mg/kg, iv after 0.17 hrs by LC/MS/MS analysis; assay type: ADME, organism-based; parameters: dose 10 mg/kg, route intravenous; summary of the method: as §2
[12] = Drug level in rat plasma at 10 mg/kg, iv after 0.75 hrs by LC/MS/MS analysis; assay type: ADME, organism-based; parameters: dose 10 mg/kg, route intravenous; summary of the method: as §2
[13] = Drug level in rat plasma at 10 mg/kg, iv after 4 hrs by LC/MS/MS analysis; assay type: ADME, organism-based; parameters: dose 10 mg/kg, route intravenous; summary of the method: as §2
[14] = Ratio of drug level in brain to plasma in rat at 10 mg/kg, iv after 0.17 hrs by LC/MS/MS analysis; assay type: ADME, organism-based; parameters: dose 10 mg/kg, route intravenous; summary of the method: as §2
[15] = Ratio of drug level in brain to plasma in rat at 10 mg/kg, iv after 0.75 hrs by LC/MS/MS analysis; assay type: ADME, organism-based; parameters: dose 10 mg/kg, route intravenous; summary of the method: as §2
[16] = Ratio of drug level in brain to plasma in rat at 10 mg/kg, iv after 4 hrs by LC/MS/MS analysis; assay type: ADME, organism-based; parameters: dose 10 mg/kg, route intravenous; summary of the method: as §2

T1 sequence (P09874 whole entry): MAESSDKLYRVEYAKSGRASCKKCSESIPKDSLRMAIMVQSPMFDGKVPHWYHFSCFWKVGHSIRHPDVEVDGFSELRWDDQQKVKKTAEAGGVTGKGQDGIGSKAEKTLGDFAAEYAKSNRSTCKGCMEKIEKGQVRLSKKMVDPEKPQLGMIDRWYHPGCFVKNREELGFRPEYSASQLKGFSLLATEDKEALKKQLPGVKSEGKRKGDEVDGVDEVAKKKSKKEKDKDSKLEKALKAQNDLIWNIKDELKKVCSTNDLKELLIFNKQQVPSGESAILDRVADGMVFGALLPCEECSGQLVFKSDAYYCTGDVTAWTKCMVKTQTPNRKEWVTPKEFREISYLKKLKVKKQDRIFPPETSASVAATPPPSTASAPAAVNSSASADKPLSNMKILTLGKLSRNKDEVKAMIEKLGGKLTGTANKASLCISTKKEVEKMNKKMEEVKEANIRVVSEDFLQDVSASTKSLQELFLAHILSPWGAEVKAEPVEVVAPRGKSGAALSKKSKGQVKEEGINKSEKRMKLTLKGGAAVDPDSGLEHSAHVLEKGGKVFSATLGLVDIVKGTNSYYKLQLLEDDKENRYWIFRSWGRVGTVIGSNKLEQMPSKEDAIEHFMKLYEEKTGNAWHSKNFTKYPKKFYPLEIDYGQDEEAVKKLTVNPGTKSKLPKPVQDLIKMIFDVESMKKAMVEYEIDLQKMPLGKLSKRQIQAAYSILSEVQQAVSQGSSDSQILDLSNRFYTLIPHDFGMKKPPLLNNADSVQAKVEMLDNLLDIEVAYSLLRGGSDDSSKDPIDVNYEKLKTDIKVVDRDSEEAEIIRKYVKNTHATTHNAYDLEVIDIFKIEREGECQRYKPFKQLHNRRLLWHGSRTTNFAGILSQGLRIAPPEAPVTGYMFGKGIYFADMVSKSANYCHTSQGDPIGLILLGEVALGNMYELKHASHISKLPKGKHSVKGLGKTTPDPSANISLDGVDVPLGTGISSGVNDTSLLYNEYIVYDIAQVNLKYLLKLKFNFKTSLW

Structure (SMILES)	pIC50 [1]	solubility [2]	ED50 [3]	other results
O=c1[nH]c2ccc(O)cc2c2c1CSCC2	7.00			
O=c1[nH]c2ccc(OC3CCN(CCO)CC3)cc2c2c1CSCC2	7.54	Soluble	1600 nM	
O=C1CC2(CCCC2)CC(=O)N1CCCCN1CCN(c2ncccn2)CC1 [BUSPIRONE]				half-life [4]: 3.8 min
O=c1[nH]c2ccc(OC3CCN(Cc4ccccc4)CC3)cc2c2c1CSCC2	7.28	Soluble	800 nM	
O=c1[nH]c2ccc(OC3CCN(CCN4CCCCC4)CC3)cc2c2c1CSCC2	6.76	Soluble	> 30000 nM	
CCCN1CCCC(Oc2ccc3[nH]c(=O)c4c(c3c2)CCSC4)C1 (stereo not drawn)	7.25	Soluble	740 nM	
O=c1[nH]c2ccc(OC3CCN(CCc4ccccc4)CC3)cc2c2c1CSCC2	7.42	Soluble	360 nM	
CCN1CCC(Oc2ccc3[nH]c(=O)c4c(c3c2)CCSC4)C1 (stereo not drawn)	7.89	Soluble	350 nM	
CCN1CCCC(Oc2ccc3[nH]c(=O)c4c(c3c2)CCSC4)C1 (stereo not drawn)	7.60	Soluble	280 nM	
CN1CCC(Oc2ccc3[nH]c(=O)c4c(c3c2)CCSC4)C1 (stereo not drawn)	7.10	Soluble	730 nM	
CCCN1CCC(Oc2ccc3[nH]c(=O)c4c(c3c2)CCSC4)CC1	7.38	Soluble	220 nM	AUC(0-inf) [5]: 2910 ng·h/mL; clearance [6]: 56.7 mL/min/kg; half-life [7]: 207 min; concentration at 0.17 h [8]: 1700 ng/g; concentration at 0.75 h [9]: 391 ng/g; concentration at 4 h [10]: 13 ng/g; concentration at 0.17 h [11]: 2480 ng/mL; concentration at 0.75 h [12]: 610 ng/mL; concentration at 4 h [13]: 18 ng/mL; Kp at 0.17 h [14]: 0.69; Kp at 0.75 h [15]: 0.64; Kp at 4 h [16]: 0.72; half-life [4]: 52.6 min
O=c1[nH]c2ccc(OC3CCCNC3)cc2c2c1CSCC2 (stereo not drawn)	7.55	Soluble	890 nM	
O=S(=O)(NCCCN1CCOCC1)c1ccc2c(c1)Cc1c-2nc(O)c2ccccc12			1000 nM	
CCCCCN1CCC(Oc2ccc3[nH]c(=O)c4c(c3c2)CCSC4)CC1	7.35	Soluble	580 nM	
CN1CCCC(Oc2ccc3[nH]c(=O)c4c(c3c2)CCSC4)C1 (stereo not drawn)	7.41	Soluble	580 nM	
CN(C)c1ccc(CCN2CCC(Oc3ccc4[nH]c(=O)c5c(c4c3)CCSC5)CC2)cc1	< 5.00	Soluble	9440 nM	
O=c1[nH]c2ccc(OC3CCN(c4ccccc4)CC3)cc2c2c1CSCC2	6.16		1860 nM	
CC(C)CCN1CCC(Oc2ccc3[nH]c(=O)c4c(c3c2)CCSC4)CC1	7.15	Soluble	740 nM	
COCCN1CCC(Oc2ccc3[nH]c(=O)c4c(c3c2)CCSC4)CC1	7.40	Soluble	1260 nM	

From ChEMBL document CHEMBL1156288, “Synthesis and evaluation of tricyclic derivatives containing a non-aromatic amide as inhibitors of poly(ADP-ribose)polymerase-1 (PARP-1)” (Bioorg Med Chem Lett, 2010)
